From the M2OR odorant receptor database

Columns and labels:
Conditions in all cases: stereoisomer not certain
[1] = biological target: T1, OR5B17 (Homo sapiens) (UniProt Q8NGF7)
T1 sequence (whole entry): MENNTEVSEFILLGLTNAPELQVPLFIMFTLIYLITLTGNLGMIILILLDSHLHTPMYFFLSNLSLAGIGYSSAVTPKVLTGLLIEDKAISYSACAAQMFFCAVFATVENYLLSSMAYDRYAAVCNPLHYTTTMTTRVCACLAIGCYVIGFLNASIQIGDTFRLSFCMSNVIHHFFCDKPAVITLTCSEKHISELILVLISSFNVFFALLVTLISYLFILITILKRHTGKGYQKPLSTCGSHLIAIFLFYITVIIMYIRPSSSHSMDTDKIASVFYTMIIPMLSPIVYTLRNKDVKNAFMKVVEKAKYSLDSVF
Method in brief: (§1)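 Each entry records the cell line, G-protein, co-transfected protein and tags used. Methods varied with the source, often transient luciferase assays in mammalian cell lines. A receptor–molecule pair is called responsive (active) if the original authors judged its signal statistically different from baseline and non-responsive (inactive) otherwise.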

[2] = biological target: OR5B2 (Homo sapiens) (UniProt Q96R09)
Chain of OR5B2 (Homo sapiens) (Q96R09 whole entry): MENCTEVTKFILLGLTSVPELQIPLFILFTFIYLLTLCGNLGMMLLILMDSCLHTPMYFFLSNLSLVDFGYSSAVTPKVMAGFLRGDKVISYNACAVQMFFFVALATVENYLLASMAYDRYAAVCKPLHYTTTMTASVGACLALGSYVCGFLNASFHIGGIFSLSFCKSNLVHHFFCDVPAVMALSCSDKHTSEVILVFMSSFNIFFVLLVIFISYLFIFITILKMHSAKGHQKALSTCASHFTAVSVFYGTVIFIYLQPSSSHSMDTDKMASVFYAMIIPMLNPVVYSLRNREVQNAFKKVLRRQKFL
Method in brief: as §1

[3] = test system: OR5B2 E6D
Chain of OR5B2 E6D (as listed by the source): as the sequence (Q96R09 whole entry) above, with E6D counted along it
Method in brief: as §1

[4] = biological target: OR5B21 (Homo sapiens) (UniProt A6NL26)
Chain of OR5B21 (Homo sapiens) (A6NL26 whole entry): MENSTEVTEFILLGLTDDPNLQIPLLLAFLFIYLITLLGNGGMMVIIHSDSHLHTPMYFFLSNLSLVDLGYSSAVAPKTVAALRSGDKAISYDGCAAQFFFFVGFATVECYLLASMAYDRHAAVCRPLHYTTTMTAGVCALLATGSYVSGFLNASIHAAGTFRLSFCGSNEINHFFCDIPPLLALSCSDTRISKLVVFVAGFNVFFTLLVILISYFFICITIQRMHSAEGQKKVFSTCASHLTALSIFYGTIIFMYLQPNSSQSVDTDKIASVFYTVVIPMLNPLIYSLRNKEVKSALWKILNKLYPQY
Method in brief: as §1

[5] = biological target: OR5B3 (Homo sapiens) (UniProt Q8NH48)
Chain of OR5B3 (Homo sapiens) (Q8NH48 whole entry): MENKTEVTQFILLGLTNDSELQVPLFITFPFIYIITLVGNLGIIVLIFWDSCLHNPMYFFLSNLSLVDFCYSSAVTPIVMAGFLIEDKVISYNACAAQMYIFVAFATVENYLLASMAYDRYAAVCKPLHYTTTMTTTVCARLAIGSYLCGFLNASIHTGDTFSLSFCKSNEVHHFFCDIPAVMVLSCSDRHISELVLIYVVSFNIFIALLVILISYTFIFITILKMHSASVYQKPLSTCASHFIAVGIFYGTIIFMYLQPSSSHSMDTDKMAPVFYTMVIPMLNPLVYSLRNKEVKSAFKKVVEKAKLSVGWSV
Method in brief: as §1

[6] = test system: OR5B3 I198V G247A
Method in brief: as §1

[7] = test system: OR5BC C141R
Chain of OR5BC C141R (as listed by the source, stated change not applied): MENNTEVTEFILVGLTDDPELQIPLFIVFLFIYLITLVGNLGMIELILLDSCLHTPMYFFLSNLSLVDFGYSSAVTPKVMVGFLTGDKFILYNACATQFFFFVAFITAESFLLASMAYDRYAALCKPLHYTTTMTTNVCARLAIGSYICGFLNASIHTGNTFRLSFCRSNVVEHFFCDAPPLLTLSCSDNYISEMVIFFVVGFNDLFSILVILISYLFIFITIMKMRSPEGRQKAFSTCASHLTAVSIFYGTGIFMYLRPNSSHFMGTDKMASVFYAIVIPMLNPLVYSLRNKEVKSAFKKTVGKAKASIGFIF
Method in brief: as §1

[8] = test system: OR5BH L80I I85M
Method in brief: as §1

[9] = test system: OR5BH L80I
Chain of OR5BH L80I (as listed by the source, stated change not applied): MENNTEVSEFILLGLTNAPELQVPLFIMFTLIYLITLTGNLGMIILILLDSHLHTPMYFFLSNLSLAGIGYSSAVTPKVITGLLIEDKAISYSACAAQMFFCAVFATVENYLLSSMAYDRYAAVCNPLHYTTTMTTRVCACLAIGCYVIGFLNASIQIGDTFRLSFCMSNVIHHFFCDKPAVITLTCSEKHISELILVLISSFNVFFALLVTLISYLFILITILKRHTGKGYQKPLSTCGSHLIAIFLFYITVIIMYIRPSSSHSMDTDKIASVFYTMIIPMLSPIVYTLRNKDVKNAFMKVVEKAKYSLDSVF
Method in brief: as §1

[10] = biological target: OR5C1 (Homo sapiens) (UniProt Q8NGR4)
Chain of OR5C1 (Homo sapiens) (Q8NGR4 whole entry): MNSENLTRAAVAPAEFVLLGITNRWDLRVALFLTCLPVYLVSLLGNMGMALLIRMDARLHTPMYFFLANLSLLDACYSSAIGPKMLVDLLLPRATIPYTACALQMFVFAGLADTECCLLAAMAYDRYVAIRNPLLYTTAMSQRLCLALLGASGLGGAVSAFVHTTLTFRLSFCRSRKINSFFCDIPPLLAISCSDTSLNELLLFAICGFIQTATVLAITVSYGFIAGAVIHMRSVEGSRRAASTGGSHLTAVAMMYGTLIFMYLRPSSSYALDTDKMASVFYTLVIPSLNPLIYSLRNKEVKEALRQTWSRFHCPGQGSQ
Method in brief: as §1

[11] = biological target: OR5D13 (Homo sapiens) (UniProt Q8NGL4)
Chain of OR5D13 (Homo sapiens) (Q8NGL4 whole entry): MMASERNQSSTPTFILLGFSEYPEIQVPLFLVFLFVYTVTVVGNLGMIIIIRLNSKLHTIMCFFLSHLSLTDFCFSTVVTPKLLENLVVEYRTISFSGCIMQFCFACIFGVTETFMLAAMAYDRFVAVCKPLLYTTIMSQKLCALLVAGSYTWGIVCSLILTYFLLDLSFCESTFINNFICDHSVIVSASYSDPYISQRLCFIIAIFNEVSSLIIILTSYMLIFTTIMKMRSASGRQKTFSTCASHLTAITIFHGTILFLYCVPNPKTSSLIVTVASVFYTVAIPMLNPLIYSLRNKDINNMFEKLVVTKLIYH
Method in brief: as §1

[12] = biological target: OR5D14 (Homo sapiens) (UniProt Q8NGL3)
Chain of OR5D14 (Homo sapiens) (Q8NGL3 whole entry): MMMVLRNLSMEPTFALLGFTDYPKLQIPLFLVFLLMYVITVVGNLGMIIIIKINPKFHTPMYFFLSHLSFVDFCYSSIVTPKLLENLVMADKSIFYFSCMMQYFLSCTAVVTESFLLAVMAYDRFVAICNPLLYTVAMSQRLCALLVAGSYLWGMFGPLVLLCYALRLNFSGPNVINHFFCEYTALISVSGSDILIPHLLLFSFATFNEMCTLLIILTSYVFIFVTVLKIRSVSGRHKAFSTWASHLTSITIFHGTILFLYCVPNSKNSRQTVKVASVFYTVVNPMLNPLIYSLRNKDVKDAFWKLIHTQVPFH
Method in brief: as §1

[13] = biological target: OR5D16 (Homo sapiens) (UniProt Q8NGK9)
Chain of OR5D16 (Homo sapiens) (Q8NGK9 whole entry): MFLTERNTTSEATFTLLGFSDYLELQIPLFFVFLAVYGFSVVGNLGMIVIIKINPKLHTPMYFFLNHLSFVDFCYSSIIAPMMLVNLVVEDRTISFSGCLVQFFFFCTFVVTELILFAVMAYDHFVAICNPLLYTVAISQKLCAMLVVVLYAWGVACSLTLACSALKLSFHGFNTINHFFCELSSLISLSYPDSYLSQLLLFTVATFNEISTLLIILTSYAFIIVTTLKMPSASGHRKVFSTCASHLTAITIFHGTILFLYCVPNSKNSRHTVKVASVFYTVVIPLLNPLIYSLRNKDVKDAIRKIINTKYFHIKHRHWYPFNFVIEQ
Method in brief: as §1

[14] = biological target: OR5D18 (Homo sapiens) (UniProt Q8NGL1)
Chain of OR5D18 (Homo sapiens) (Q8NGL1 whole entry): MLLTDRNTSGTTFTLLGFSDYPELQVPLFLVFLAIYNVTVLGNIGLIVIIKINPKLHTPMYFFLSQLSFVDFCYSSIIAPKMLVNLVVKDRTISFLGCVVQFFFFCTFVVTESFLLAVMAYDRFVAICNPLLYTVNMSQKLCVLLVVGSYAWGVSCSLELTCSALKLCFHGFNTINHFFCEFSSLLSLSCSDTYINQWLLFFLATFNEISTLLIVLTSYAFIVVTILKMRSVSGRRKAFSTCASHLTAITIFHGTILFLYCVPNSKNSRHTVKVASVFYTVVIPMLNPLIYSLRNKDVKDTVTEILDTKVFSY
Method in brief: as §1

[15] = test system: OR5DD C62Y
Chain of OR5DD C62Y (as listed by the source, stated change not applied): as the sequence (Q8NGL4 whole entry) above, with C62Y counted along it
Method in brief: as §1

[16] = test system: OR5DE S249A L290P
Method in brief: as §1

[17] = test system: OR5DG A156T
Chain of OR5DG A156T (as listed by the source, stated change not applied): as the sequence (Q8NGK9 whole entry) above, with A156T counted along it
Method in brief: as §1

[18] = test system: OR5DI
Chain of OR5DI (as listed by the source): as the sequence (Q8NGL1 whole entry) above, with N136D counted along it
Method in brief: as §1

[19] = biological target: OR5F1 (Homo sapiens) (UniProt O95221)
Chain of OR5F1 (Homo sapiens) (O95221 whole entry): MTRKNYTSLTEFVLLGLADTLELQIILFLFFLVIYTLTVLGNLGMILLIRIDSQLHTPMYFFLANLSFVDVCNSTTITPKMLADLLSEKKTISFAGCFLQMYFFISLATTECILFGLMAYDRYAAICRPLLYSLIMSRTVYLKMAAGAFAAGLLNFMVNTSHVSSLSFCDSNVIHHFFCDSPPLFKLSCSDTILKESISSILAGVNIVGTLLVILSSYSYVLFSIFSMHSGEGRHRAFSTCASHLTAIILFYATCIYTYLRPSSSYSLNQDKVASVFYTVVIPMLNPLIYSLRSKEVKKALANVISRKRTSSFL
Method in brief: as §1

[20] = test system: OR5F1
Chain of OR5F1 (as listed by the source): as the sequence (O95221 whole entry) above, with S294N counted along it
Method in brief: as §1

Measured: odorant receptor agonist call

O=Cc1ccccc1
inactive: [1]

C=CCc1ccc(OC)cc1
inactive: [1]

O=CC=Cc1ccccc1
inactive: [1]

C=CCOC(=O)Cc1ccccc1
inactive: [1] | [2] | [3] | [4] | [5] | [6] | [7] | [8] | [9] | [10] | [11] | [12] | [13] | [14] | [15] | [16] | [17] | [18] | [19] | [20]

Cc1c([N+](=O)[O-])c(C)c([N+](=O)[O-])c(C(C)(C)C)c1[N+](=O)[O-]
inactive: [1] | [2] | [4] | [5] | [10] | [11] | [12] | [13] | [14] | [19]
